Entries after “also recorded” stand apart in the source; their conditions may differ. Where two headings read alike, the source gives them in different places.
Columns and labels:
[1] = tested on: THP-1 cells; experiment: Macrophage; type: cell-based, human; conditions: vs L. donovani DD8 intracellular amastigotes
[2] = tested on: L. donovani DD8 promastigotes; experiment: Determination of the cidal action of compounds; type: cell-based, Leishmania donovani; conditions: after 24 h incubation
In short: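 DD8 promastigotes from two cultures in separate M199 media (N = 2) seeded at 5 × 10^5 parasites/mL. Test compound added; cell numbers counted at each time point. Absence of cells at a concentration was scored as cidal.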

[3] = tested on: L. donovani DD8 promastigotes; experiment: Selection of resistant parasites under increasing drug pressure; type: cell-based, Leishmania donovani
In short: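 DD8 promastigotes were cultured under gradually increasing concentrations of each drug, starting at a sublethal level, to select resistant strains. Resistance was confirmed with the promastigote viability assay.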

[4] = tested on: L. donovani MHOM/IN/80/DD8 intracellular amastigotes; experiment: L. donovani MHOM/IN/80/DD8 intracellular amastigote assay; type: cell-based, Leishmania donovani; conditions: for IC50: Leishmania donovani, THP-1, 96 h, read-out: IC50 (µM) [mean ± SD]
In short: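 THP-1 cells: 12,500/well, 25 ng/mL PMA, 24 h at 37 °C. PMA washed off; cells rested 48 h. Infected with metacyclic promastigotes from 7-day culture (host:parasite 1:2.5) for 24 h, then free parasites washed off. Test compound 80–0.004 μM (0.4% DMSO), 96 h. PFA fixation, SYBR green/CellMask stain. Infected cells normalized to 1 μM amphotericin B and 0.4% DMSO. Sigmoidal IC50, two independent experiments.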

[5] = tested on: Leishmania donovani promastigotes; conditions: cited from earlier work
[6] = Distribution coefficient estimation using chromatography; type: physicochemical; conditions: pH 7.4
In short: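 LogD estimated at pH 7.4 by gradient HPLC, correlating retention against standards of known partition coefficient.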

[7] = tested on: amphotericin B resistant L. donovani DD8 promastigotes; experiment: Activity on amphotericin B resistant parasites, promastigote assay; type: cell-based, Leishmania donovani
In short: (§1)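 Resistant DD8 promastigote lines were raised by culture under gradually increasing drug concentrations, starting sublethal. Resistant clones were then tested alongside the wild-type strain in the resazurin promastigote viability assay.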

[8] = tested on: amphotericin B resistant L. donovani DD8 intracellular amastigotes; experiment: Activity on amphotericin B resistant parasites, intracellular amastigote assay; type: cell-based, Leishmania donovani
In short: (§2)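 Drug-selected resistant DD8 promastigotes were used to infect PMA-differentiated THP-1 cells. Test compound activity was assessed in the intracellular amastigote assay and compared with the wild-type strain.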

[9] = tested on: L. donovani MHOM/SD/62/1S-CL2D, LdBOB intracellular amastigotes; experiment: L. donovani MHOM/SD/62/1S-CL2D, LdBOB intracellular amastigote assay; type: cell-based, Leishmania donovani; conditions: for IC50: Leishmania donovani, 72 h, read-out: IC50 (µM) [mean ± SD]; for fold difference in activity between L. donovani DD8 and LdBOB: intracellular amastigote 72 h assay; for Selectivity THP-1 cells: vs L. donovani LdBOB intracellular amastigotes, 72 h incubation
[10] = tested on: miltefosine resistant L. donovani DD8 intracellular amastigotes; experiment: Activity on miltefosine resistant parasites, intracellular amastigote assay; type: cell-based, Leishmania donovani
In short: as §2

[11] = tested on: miltefosine resistant L. donovani DD8 promastigotes; experiment: Activity on miltefosine resistant parasites, promastigote assay; type: cell-based, Leishmania donovani
In short: as §1

[12] = tested on: L. infantum chagasi (MHOM/BR/1972/BH46); experiment: In vivo L. infantum chagasi chronic hamster model, parasite load by qPCR; design: species or system golden hamsters (Mesocricetus auratus); conditions: for average number of amastigotes in the liver / average number of amastigotes in the spleen: group average
[13] = tested on: L. infantum chagasi (MHOM/BR/1972/BH46); experiment: Histopathological analysis of hamster liver and spleen; type: in vivo, golden hamsters (Mesocricetus auratus); conditions: infected hamsters, 10 mg/kg/day oral
[14] = tested on: cytokines IL-10, IL-4, TGFβ, IFN-γ, IL-17 and TNFα; experiment: Relative expression of cytokines by qPCR in hamster spleen and liver; type: in vivo, golden hamsters (Mesocricetus auratus); conditions: for TGF-β expression: compared to untreated (UTG)
In short: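 Hamsters in chronic infection (~60 days) treated 10 consecutive days: vehicle (0.5% carboxymethyl cellulose, oral), GLU 50 mg/kg/day ip, or test compound. Spleen/liver RNA reverse-transcribed; TaqMan qPCR normalized to hamster microglobulin at equal cDNA input; water as negative control. Cycling: 50 °C 2 min, 95 °C 10 min, 40 × (95 °C 15 s, 60 °C 1 min).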

[15] = tested on: L. donovani DD8 promastigotes; experiment: Time to kill assay; type: cell-based; conditions: Leishmania donovani, read-out: IC50, time to kill, promastigotes
In short: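 Time-kill: DD8 promastigotes exposed to test compound for 24, 48, 72 or 96 h in the promastigote viability assay. 14-point concentration series from 40 µM top; IC50 calculated at each exposure time.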

[16] = tested on: HEK-293 cells; experiment: HEK-293 resazurin viability assay; type: cell-based, human; conditions: vs L. donovani DD8 intracellular amastigotes, 96 h incubation
[17] = tested on: L. donovani DD8 intracellular amastigotes; experiment: Time to kill assay; type: cell-based; conditions: Leishmania donovani, 24 h, read-out: IC50, time to kill, intracellular amastigotes
In short: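 Intracellular L. donovani amastigotes were exposed to test compound for 24, 48 or 72 h, with amphotericin B and miltefosine as reference drugs. A 14-point concentration–response series started at 40 µM, and an IC50 was derived for each exposure time. Other conditions followed the paper's intracellular amastigote assay.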

[18] = tested on: L. tropica, L. aethiopica, L. mexicana, L. panamensis and L. donovani; conditions: read-out: EC50 values obtained for miltefosine; varied between species; cited from earlier work
[19] = tested on: L. donovani; conditions: read-out: mean IC50; L. donovani DD8; cited from earlier work
[20] = L. donovani DD8 intracellular amastigote assay (96 h)
[21] = BZ1, BZ1-I 10 mg/kg/day oral, GLU 50 mg/kg/day i.p.
[22] = BZ1, BZ1-I 10 mg/kg/day oral, GLU 50 mg/kg/day i.p., 10 days

Molecule	Selectivity THP-1 cells ([1]; 96 h incubation)	concentration at which no viable promastigotes were observed [2] [µM]	concentration withstood by resistant clones ([3]; after 428 days) [µM]	IC50 [4] [µM]	activity against amphotericin B resistant strain compared to wild-type [7]	Selectivity THP-1 cells ([1]; 72 h incubation)	activity against amphotericin B resistant strain compared to wild-type [8]	IC50 [9] [µM]	fold difference in activity between L. donovani DD8 and LdBOB [9] [fold]	Selectivity THP-1 cells [9]	activity against miltefosine resistant strain compared to wild-type [10]	activity against miltefosine resistant strain compared to wild-type [11]	parasite burden reduction in spleen [12, 21] [%]	average number of amastigotes in the liver [12, 22] [g⁻¹]	average number of amastigotes in the spleen [12, 22] [g⁻¹]	histopathological findings, liver [13]	histopathological findings, spleen [13]	TGF-β expression [14]	IC50 ([15]; 24 h) [nM]	Selectivity HEK-293 cells [16]	also measured
C[C@@H]1[C@H](O)[C@@H](C)/C=C/C=C/C=C/C=C/C=C/C=C/C=C/[C@H](O[C@@H]2O[C@H](C)[C@@H](O)[C@H](N)[C@@H]2O)C[C@@H]2O[C@](O)(C[C@@H](O)C[C@@H](O)[C@H](O)CC[C@@H](O)C[C@@H](O)CC(=O)O[C@H]1C)C[C@H](O)[C@H]2C(=O)O [Amphotericin B, reference compound]	10.24	0.33	0.42	0.2 ± 0.02																	resistance generated [5]: 20 fold
CCOc1ccc(Nc2c3c(nc4ccccc24)CCC3)cc1 [BZ1, N-(4-Ethoxyphenyl)-2,3-dihydro-1H-cyclopenta[b]quinolin-9-amine]	>33.89	6.66	11	0.59 ± 0.13	no significant difference	>25.64	no significant difference	4.4 ± 0.12	5	>11.76	no significant difference	no significant difference	98.56	3020	25400	inflammatory nodules in the hepatic parenchyma, lymph histiocytic inflammatory infiltrate in the portal space forming nodules	increase of macrophages in the red pulp forming nodular aggregates and granulomas	significantly downregulated; also recorded: decreased expression of TGF-β	4310 ± 220	> 33	chromatographic logD [6]: 5; fold greater activity than miltefosine [4, 20]: 5 fold; fold lower in vitro activity than amphotericin B [4, 20]: ~ 3 fold; in vivo toxicity in the hamster VL model ([12]; 10 mg/kg/day oral, 10 days): does not exhibit in vivo toxicity; TNF-α expression ([14]; compared to GLU and untreated, liver and spleen samples): significant downregulation; IL-4 expression ([14]; compared to untreated, spleen and liver samples): significantly downregulated; IL-17 expression ([14]; liver samples, compared to GLU): significant downregulation; IC50 ([15]; 48 h): 2370 ± 740 nM
c1ccc(Oc2ccc(Nc3c4c(nc5ccccc35)CCC4)cc2)cc1 [BZ1-I, N-(4-phenoxyphenyl)-1H,2H,3H-cyclopenta[b]quinolin-9-amine]	>49.12	1.66		0.4 ± 0.38	no significant difference	>44.44	no significant difference	4.26 ± 0.24	10	>11.49	no significant difference	no significant difference	99.95	120	162	mild inflammatory infiltrate in the portal space and nodules in the parenchyma with the presence of giant cells	evident increase in macrophages in the red pulp with the formation of nodules	decreased expression of TGF-β	3080 ± 1110	>24.11	concentration withstood by resistant clones ([3]; after 210 days): 5.5 µM; fold greater activity compared to the GLU treatment group ([12]; 10 mg/kg/day oral vs GLU 50 mg/kg/day i.p.): ~ 21 fold; IC50 [17]: 4840 ± 830 nM; IC50 ([15]; 48 h): 690 ± 350 nM
CCCCCCCCCCCCCCCCOP(=O)([O-])OCC[N+](C)(C)C [Miltefosine, miltefosine, reference compound]	>7.87	6.66	40	2.54 ± 0.57																15.66	Selectivity THP-1 cells ([1]; 96 h incubation, listed as miltefosine): 7.87; EC50 [18]: 2630 to 10600 nM
NC[C@@H]1O[C@H](O[C@H]2[C@@H](O)[C@H](O[C@@H]3[C@@H](O)[C@H](N)C[C@H](N)[C@H]3O[C@H]3O[C@H](CO)[C@@H](O)[C@H](O)[C@H]3N)O[C@@H]2CO)[C@H](N)[C@@H](O)[C@@H]1O [Paromomycin]																					IC50 [19]: 158000 to 166000 nM
Meglumine Antimoniate [reference compound]													99.21	2530	12200						parasite burden reduction in liver [12, 21]: 98.79%; INF-γ expression ([14]; spleen samples): significant difference; also recorded: increased INF-γ (Th1) expression

From publication PMC12238405 (Communications Biology, 2025)
